Publication PMC3824626 (Bioorganic & medicinal chemistry letters, 2013)
“Also recorded” adds a separate entry of the source.

Legend:
[1] = target: BLM helicase (Homo sapiens, UniProt P54132); assay: gel-based BLM DNA unwinding assay; type: biochemical; settings: for IC50 (BLM): gel-based BLM DNA unwinding assay
[2] = kinetic aqueous solubility; type: physicochemical; settings: aqueous/DMSO solubility compared with other analogs
Summary of the method: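 Kinetic aqueous solubility in PBS buffer, pH 7.4. It was measured by chemiluminescent nitrogen detection (CLND) at an outside laboratory and in-house by UV-Vis detection.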

[3] = target: WRN (Homo sapiens, UniProt Q14191); assay: gel-based DNA unwinding assay, WRN; type: biochemical; settings: from gel-based IC50 values
[4] = target: BLM ATPase activity (Homo sapiens, UniProt P54132); assay: BLM ATPase kinetic analysis; type: biochemical
Summary of the method: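 Michaelis–Menten analysis of BLM ATPase activity with and without test compound, replotted as a Lineweaver–Burk double-reciprocal plot. Each point is the mean ± SD of quadruplicate determinations, and the data shown represent three independent experiments.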

[5] = target: BLM (Homo sapiens, UniProt P54132); assay: fluorescence polarization analysis of BLM binding to single-stranded DNA
[6] = tested on: PSNF5 cells (BLM-complemented GM08505-derived BS cells); assay: sister chromatid exchange frequency in BLM-complemented cells; type: cell-based, human; settings: cells expressing BLM (PSNF5)
[7] = tested on: PSNG13 cells (BLM-defective GM08505-derived BS cells); assay: sister chromatid exchange frequency in BLM-defective cells; type: cell-based, human; settings: cells lacking BLM (PSNG13)
[8] = tested on: sister chromatid exchanges; settings: cited from earlier work
[9] = tested on: BLM-positive cells; settings: cited from earlier work
[10] = tested on: WRN helicase; settings: cited from earlier work

Sequence of BLM helicase (P54132 whole entry): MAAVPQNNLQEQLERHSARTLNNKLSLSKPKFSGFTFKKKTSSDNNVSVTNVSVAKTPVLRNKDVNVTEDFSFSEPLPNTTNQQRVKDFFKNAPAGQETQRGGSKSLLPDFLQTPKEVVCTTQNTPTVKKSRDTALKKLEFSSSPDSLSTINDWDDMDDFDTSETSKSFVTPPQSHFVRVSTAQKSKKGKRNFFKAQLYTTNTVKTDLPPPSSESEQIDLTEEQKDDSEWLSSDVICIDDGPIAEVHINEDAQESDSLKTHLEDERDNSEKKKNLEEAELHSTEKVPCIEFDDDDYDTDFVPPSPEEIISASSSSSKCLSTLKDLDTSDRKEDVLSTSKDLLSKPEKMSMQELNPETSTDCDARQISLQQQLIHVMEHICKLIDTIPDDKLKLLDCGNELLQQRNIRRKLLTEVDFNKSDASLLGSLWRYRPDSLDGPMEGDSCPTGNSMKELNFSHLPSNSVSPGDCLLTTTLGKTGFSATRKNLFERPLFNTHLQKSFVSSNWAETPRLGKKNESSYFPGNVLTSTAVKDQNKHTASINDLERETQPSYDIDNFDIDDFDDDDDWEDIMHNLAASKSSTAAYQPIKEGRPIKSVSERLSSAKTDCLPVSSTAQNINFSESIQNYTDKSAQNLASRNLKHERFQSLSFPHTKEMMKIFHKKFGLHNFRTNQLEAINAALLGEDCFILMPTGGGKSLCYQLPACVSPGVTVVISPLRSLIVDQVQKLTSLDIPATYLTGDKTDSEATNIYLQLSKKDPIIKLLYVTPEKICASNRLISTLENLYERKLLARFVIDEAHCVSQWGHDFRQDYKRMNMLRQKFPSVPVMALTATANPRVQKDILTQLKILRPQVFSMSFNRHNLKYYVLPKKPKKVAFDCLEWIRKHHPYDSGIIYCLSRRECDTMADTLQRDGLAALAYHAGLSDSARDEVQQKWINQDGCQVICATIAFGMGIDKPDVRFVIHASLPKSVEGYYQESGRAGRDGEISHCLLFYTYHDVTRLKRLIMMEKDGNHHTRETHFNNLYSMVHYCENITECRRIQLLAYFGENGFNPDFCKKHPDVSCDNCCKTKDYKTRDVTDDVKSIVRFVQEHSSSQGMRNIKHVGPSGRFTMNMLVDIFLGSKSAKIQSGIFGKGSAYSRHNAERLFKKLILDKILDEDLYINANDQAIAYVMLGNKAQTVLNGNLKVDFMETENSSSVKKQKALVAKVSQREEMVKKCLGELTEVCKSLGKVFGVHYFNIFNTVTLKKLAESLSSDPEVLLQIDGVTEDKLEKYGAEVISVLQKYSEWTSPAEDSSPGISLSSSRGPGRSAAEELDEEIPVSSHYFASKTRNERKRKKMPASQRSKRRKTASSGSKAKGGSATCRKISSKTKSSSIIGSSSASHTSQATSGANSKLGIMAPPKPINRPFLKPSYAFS
Sequence of BLM ATPase activity (P54132 whole entry): as above
Sequence of BLM (P54132 whole entry): as above
Sequence of WRN (Q14191 whole entry): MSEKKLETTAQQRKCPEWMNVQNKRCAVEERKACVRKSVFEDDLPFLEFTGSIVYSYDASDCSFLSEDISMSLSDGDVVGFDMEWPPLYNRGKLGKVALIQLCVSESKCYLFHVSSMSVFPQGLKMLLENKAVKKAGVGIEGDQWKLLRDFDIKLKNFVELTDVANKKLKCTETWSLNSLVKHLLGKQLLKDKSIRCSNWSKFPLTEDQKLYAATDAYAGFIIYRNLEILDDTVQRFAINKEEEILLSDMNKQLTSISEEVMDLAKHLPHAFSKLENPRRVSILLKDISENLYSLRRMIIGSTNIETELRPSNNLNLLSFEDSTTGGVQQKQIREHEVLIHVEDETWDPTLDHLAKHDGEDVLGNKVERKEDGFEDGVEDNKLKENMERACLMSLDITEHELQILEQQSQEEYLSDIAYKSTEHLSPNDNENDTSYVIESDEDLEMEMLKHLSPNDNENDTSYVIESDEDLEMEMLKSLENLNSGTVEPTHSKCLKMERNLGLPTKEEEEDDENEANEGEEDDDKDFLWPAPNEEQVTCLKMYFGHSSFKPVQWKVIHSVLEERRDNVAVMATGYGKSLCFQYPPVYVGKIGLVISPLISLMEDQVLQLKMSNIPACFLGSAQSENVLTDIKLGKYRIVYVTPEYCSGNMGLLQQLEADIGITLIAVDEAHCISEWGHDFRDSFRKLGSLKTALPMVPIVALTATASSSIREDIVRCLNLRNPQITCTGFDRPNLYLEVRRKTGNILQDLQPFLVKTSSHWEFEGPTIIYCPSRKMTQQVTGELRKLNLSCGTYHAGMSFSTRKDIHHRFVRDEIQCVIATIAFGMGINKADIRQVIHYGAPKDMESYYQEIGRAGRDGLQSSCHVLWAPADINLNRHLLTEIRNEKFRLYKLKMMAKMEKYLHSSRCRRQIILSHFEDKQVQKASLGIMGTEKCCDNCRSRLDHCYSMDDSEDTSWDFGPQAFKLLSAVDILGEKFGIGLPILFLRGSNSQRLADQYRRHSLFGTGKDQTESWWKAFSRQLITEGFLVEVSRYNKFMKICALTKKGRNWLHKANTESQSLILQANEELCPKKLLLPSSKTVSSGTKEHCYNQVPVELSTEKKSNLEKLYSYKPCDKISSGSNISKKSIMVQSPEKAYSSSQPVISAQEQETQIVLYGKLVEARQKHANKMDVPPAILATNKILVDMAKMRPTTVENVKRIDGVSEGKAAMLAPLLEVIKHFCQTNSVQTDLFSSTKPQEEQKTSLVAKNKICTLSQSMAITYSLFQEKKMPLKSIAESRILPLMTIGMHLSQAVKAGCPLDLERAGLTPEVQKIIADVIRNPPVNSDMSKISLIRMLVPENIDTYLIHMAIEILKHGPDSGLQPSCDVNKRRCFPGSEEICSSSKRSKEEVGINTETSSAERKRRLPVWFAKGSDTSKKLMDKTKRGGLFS

| SMILES | IC50 (BLM) [1] | other results |
| --- | --- | --- |
| O=C(Nc1ccc(Cl)c(Cl)c1)Nc1nnc(-c2ccccc2)s1 [Compound 4a] | inactivity | – |
| O=C(Nc1ccc(Cl)c(Cl)c1)Nc1nnc(-c2ccccn2)s1 [Compound 4b] | inactivity | – |
| O=C(Nc1ccc(Cl)c(Cl)c1)Nc1ccc(-c2ccncc2)s1 [Compound 6a] | loss of activity | – |
| O=C(Nc1ccc(Cl)c(Cl)c1)Nc1ncc(-c2ccncc2)s1 [Compound 6c] | completely inactive | – |
| O=C(Nc1ccc(Cl)c(Cl)c1)Nc1nnc(-c2ccncc2)o1 [Compound 6d] | loss of activity | – |
| N=C(Nc1ccc(Cl)c(Cl)c1)Nc1nnc(-c2ccncc2)s1 [Compound 7b] | weakly active or inactive | – |
| O=C(Cc1ccc2ccccc2c1)Nc1nnc(-c2ccncc2)s1 [Compound 7c] | weakly active or inactive | – |
| O=C(Nc1nnc(-c2ccncc2)s1)Oc1ccc2ccccc2c1 [Compound 7d] | weakly active or inactive | – |
| O=S(=O)(Cc1ccc(Cl)c(Cl)c1)Nc1nnc(-c2ccncc2)s1 [Compound 7e] | weakly active or inactive | – |
| N#C/N=C(/Nc1ccc(F)c(C(F)(F)F)c1)Nc1nnc(-c2ccncc2)s1 [Compound 7f] | weakly active or inactive | – |
| O=c1c(Nc2ccc(Cl)c(Cl)c2)c(Nc2nnc(-c3ccncc3)s2)c1=O [Compound 7g] | – | solubility (in words) [2]: not improved over (1) |
| CN(C(=O)Nc1ccc2ccccc2c1)c1nnc(-c2ccncc2)s1 [Compound 7h] | complete loss of activity | – |
| O=C(Nc1ccc(Cl)cc1)Nc1nnc(-c2ccncc2)s1 [Compound 8] | drastic loss in activity | – |
| O=C(Nc1ccccc1)Nc1nnc(-c2ccncc2)s1 [Compound 9] | drastic loss in activity | – |
| N#Cc1cc(NC(=O)Nc2nnc(-c3ccncc3)s2)ccc1Cl [Compound 10] | – | improvement in potency when 3-Cl is replaced with cyano ([1]; relative to compound 1, BLM gel-based IC50): 4 fold; solubility (in words) [2]: noticeably diminished aqueous/DMSO solubility; also recorded: diminished solubility compared with 33 |
| N#Cc1cc(NC(=O)Nc2nnc(-c3ccncc3)s2)ccc1Br [Compound 23] | – | solubility (in words) [2]: noticeably diminished aqueous/DMSO solubility |
| N#Cc1ccc(NC(=O)Nc2nnc(-c3ccncc3)s2)cc1Br [Compound 24] | – | solubility (in words) [2]: noticeably diminished aqueous/DMSO solubility |
| N#Cc1cc(NC(=O)Nc2nnc(-c3ccncc3)s2)ccc1-c1cn[nH]c1 [Compound 33] | comparable activity to the probe compound | selectivity for BLM over WRN [3]: greater than 6 fold; mode of BLM inhibition ([4]; Lineweaver-Burk double reciprocal plot): non-ATP competitive BLM inhibitor; effect on apparent Km of BLM ATPase activity ([4]; single-stranded oligonucleotide as DNA effector): does not affect the apparent Km value; displacement of DNA binding to BLM versus related DNA helicases [5]: selective displacement of DNA binding to BLM over related DNA helicases; inhibition of BLM binding to single-stranded DNA [5]: dose-dependent inhibition; induction of SCEs [6]: significant and dose-dependent induction of SCEs; induction of SCEs [7]: no further increase in SCEs |
| O=C(Nc1ccc(-n2ccnc2)c(F)c1)Nc1nnc(-c2ccncc2)s1 [Compound 35] | good activity | – |
| N#Cc1cc(NC(=O)Nc2nnc(-c3ccncc3)s2)ccc1-c1ccc[nH]1 [Compound 36] | good activity | – |
| O=C(Nc1ccc(F)c(C(F)(F)F)c1)Nc1nnc(-c2ccncc2)s1 [ML216] | – | induction of sister chromatid exchanges [8]: induce sister chromatid exchanges; antiproliferative activity [9]: selective antiproliferative activity in BLM-positive cells |
| CCCOCN1C(=O)C=CC1=O [NSC19630] | – | WRN helicase inhibition [10]: small molecule inhibitor of WRN helicase |
